Data from ChEMBL document CHEMBL1128525, “The role of water molecules in the structure-based design of (5-hydroxynorvaline)-2-cyclosporin: synthesis, biological activity, and crystallographic analysis with cyclophilin A” (J Med Chem, 1995).

Experiments:
[1] = target: T1, Peptidyl-prolyl cis-trans isomerase A (Homo sapiens, UniProt P62937); experiment: In vitro binding affinity against cyclophilin A by ELISA
Mus musculus = species: Mus musculus; experiment: The compound was evaluated in vitro for the immunosuppressive activity in mouse mixed lymphocyte reaction (MLR_M); format: functional
Outline: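 Cellular immunosuppression read in the mouse mixed lymphocyte reaction or the interleukin-2 reporter gene assay. The IC50 in nM is the mean of three independent experiments.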

[2] = target: T1, Peptidyl-prolyl cis-trans isomerase A; experiment: In vitro binding affinity against cyclophilin A by rotamase assay

T1 sequence (P62937 whole entry): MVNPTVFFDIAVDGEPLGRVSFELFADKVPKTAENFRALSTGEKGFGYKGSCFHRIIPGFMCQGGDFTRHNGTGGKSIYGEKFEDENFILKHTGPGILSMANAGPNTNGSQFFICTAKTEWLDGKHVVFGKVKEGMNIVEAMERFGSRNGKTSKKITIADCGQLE

SMILES | IC50 [1] [nM] | IC50 (Mus musculus) [nM] | IC50 [2] [nM]
C/C=C/C[C@@H](C)[C@@H](O)[C@@H]1C(=O)N[C@H](CCC)C(=O)N(C)[C@@H](CO)C(=O)N(C)[C@H](CC(C)C)C(=O)N[C@H](C(C)C)C(=O)N(C)[C@H](CC(C)C)C(=O)N[C@H](C)C(=O)N[C@@H](C)C(=O)N(C)[C@H](CC(C)C)C(=O)N(C)[C@H](CC(C)C)C(=O)N(C)[C@H](C(C)C)C(=O)N1C | 93 | 56 | 48
C/C=C/C[C@@H](C)[C@@H](O)[C@@H]1C(=O)N[C@H](CCCO)C(=O)N(C)CC(=O)N(C)[C@H](CC(C)C)C(=O)N[C@H](C(C)C)C(=O)N(C)[C@H](CC(C)C)C(=O)N[C@H](C)C(=O)N[C@@H](C)C(=O)N(C)[C@H](CC(C)C)C(=O)N(C)[C@H](CC(C)C)C(=O)N(C)[C@H](C(C)C)C(=O)N1C | 450 | 140 | 256
C/C=C/C[C@@H](C)[C@@H](O)[C@H]1C(=O)N[C@@H](CCC)C(=O)N(C)CC(=O)N(C)[C@@H](CC(C)C)C(=O)N[C@@H](C(C)C)C(=O)N(C)[C@@H](CC(C)C)C(=O)N[C@@H](C)C(=O)N[C@H](C)C(=O)N(C)[C@@H](CC(C)C)C(=O)N(C)[C@@H](CC(C)C)C(=O)N(C)[C@@H](C(C)C)C(=O)N1C [GECLOSPORIN] | 310 | 46 | 130
